MEKK2wt PB1 HTS – raises or lowers MEK5 binding to wildtype human MEKK2 PB1 domain; Q9Y2U5; binding response (% of control), % at 10 µM; actives 1.1% (n = 290,000); bead flow cytometry, Alexa488-MEK5 binding to MEKK2 WT; actives lie on both sides; in the data active means binding response below about 67% or above about 130%
T cell HTS – modulates CD8 T cell binding to vesicles; AID 2052; 2C CD8+ T cell-vesicle binding, flow cytometry; hits give low values; actives 0.068% (n = 330,000); response (vesicle binding), % at 7 µM;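 active means response, share of CD8 T cells binding vesicles, and their 90th percentile fluorescence all below set limits, cut at about 80% in these data, passing the limit was not always enough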;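 further: values below 100% mean blocked vesicle binding to the CD8+ T cells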
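Material: 2C TCR transgenic mouse naive CD8+ T cells, MACS-purified. Also added: QL9-charged Drosophila Ld/ICAM-1/B7-1 vesicles. Timing: binding 1.5 h at 37 °C. Measured by: high-throughput flow cytometry with anti-B7-1 and anti-CD8 staining. Read-out: percent CD8+ FL2 mean versus row control. Controls: Unloaded micro-vesicles (low), QL9 vesicles with 0.7% DMSO (high).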
UCH37 DUB inh – blocks the human deubiquitinase UCH37. Q9Y5K5. purified proteasome/UCH37, Ub-AMC cleavage fluorescence. inhibition, % (concentration not given with the values). actives 0.33% (n = 330,000);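 active means mean inhibition over replicate wells above about 20%, limit read from the data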
Target sequence (Q9Y5K5 whole entry, looked up): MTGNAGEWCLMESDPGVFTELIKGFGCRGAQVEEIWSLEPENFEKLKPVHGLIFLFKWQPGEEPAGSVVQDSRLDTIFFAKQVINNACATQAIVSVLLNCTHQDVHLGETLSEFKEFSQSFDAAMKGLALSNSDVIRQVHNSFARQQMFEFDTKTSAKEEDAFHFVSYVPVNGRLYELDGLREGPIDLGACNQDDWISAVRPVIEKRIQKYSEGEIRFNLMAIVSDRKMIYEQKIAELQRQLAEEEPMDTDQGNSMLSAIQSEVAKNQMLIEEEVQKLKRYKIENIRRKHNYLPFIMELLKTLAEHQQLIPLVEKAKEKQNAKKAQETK
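Assay system: Proteasome-bound UCH37. Buffer or medium: pH 7.4 Tris-HCl (50 mM) with ovalbumin, ATP-MgCl2, DTT. Incubation: 30 min preincubation with enzyme, 25 min cleavage at room temperature. Measured by: fluorescence, ex 355 nm, em 460 nm. Read-out basis: percent inhibition. Control set: wells without proteasome as full block, compound-free enzyme plus substrate as uninhibited.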
Rce1 inhib – yeast Ras-converting enzyme inhibition; yeast membranes, quenched prenylated peptide cleavage fluorescence; Q03530; actives 0.27% (n = 290,000); calls only;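 active means fall in fluorescence gain of 50% or more versus controls, with final raw signal at or below 3038400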
MEKK3 PB1 HTS – MEKK3-MEK5 PB1 interaction, increase or decrease. bead-based flow cytometry, Alexa488-MEK5 binding to MEKK3; actives lie on both sides; 0 = blocked by unlabeled MEK5, 100 = vehicle. binding response (% of control), % at 10 µM. actives 1.4% (n = 290,000);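 active means binding response more than 3 SD above or below the average of its plate-row segment, actives on both sides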;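 further: Alexa488 bead fluorescence after subtracting the streptavidin-only scavenger bead signal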
MEKK2mut PB1 HTS – signal of MEK5 binding to mutant human MEKK2 PB1 domain; bead flow cytometry, Alexa488-MEK5 binding to MEKK2 mutant; percent response, % at 10 µM; actives 0.35% (n = 290,000); in the data active means percent response above about 24%, passing the limit was not always enough
MEKK2wt confirm – raises or lowers MEK5 binding to wildtype human MEKK2, retest. shares compounds with MEKK3 PB1 HTS. actives 2.4% (n = 5,900). AID 1892. bead flow cytometry, Alexa488-MEK5 binding to MEKK2 WT; actives lie on both sides. binding response (% of control), % at 10 µM; in the data active means binding response below about 16% or above about 210%; inactive means in between
MEKK2mut-MEK5 – signal of MEK5 binding to mutant human MEKK2, retest | shares compounds with MEKK3 PB1 HTS | bead flow cytometry, Alexa488-MEK5 binding to MEKK2 mutant | percent response, % at 10 µM | actives 2% (n = 5,900) | AID 1893; in the data active means percent response mostly above about 71%, no sharp cut-off; inactive means mostly below about 38%;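 further: higher means compound restores mutant binding toward wildtype level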
MEKK3 confirm – confirmation of inhibitors of MEK5 binding to human MEKK3 | binding response (% of control), % at 10 µM | shares compounds with MEKK3 PB1 HTS | AID 1894 | bead flow cytometry, Alexa488-MEK5 binding to MEKK3; hits give low values | actives 1.8% (n = 5,900);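 active means binding response below 72% of control, or above a set upper limit, though filed actives all read lower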
Of the large screens only hits and unclear results are named; the others gave an inactive call (follow-up assays come after a bar, where shown); ! = repeats disagree; [ ] = remark or other dose. Rows were chosen to be rich in hits. Some 2.5% of all compounds tested hit in one or more screens of this group.

O=S1(=O)N=C(NN=Cc2ccc(Br)o2)c2ccccc21	none (no result: MEKK2wt PB1 HTS, T cell HTS, Rce1 inhib, MEKK3 PB1 HTS, MEKK2mut PB1 HTS)
COc1ccc(C=NNC(=O)C2=NNC(=O)C2C)cc1 (stereo not given)	none (no result: MEKK2wt PB1 HTS, T cell HTS, Rce1 inhib, MEKK3 PB1 HTS, MEKK2mut PB1 HTS)
CN(C)c1ccc(C(=O)NN=Cc2ccccn2)cc1	none (no result: MEKK2wt PB1 HTS, T cell HTS, Rce1 inhib, MEKK3 PB1 HTS, MEKK2mut PB1 HTS)
C/C=C(/C)C(=O)O[C@@H]1[C@H](OC(C)=O)c2c(ccc3ccc(=O)oc23)OC1(C)C	none
COC(=O)CCCC1=CC2=C(c3ccccc3)C(=O)C(C)(OC(=O)C3CCCC3)C(=O)C2=CN1C(CO)CO (stereo not given)	none
CC(=O)Nc1ccc(NC(=O)c2c(C)nc3ccccn23)cc1	none
CCC(=O)Nc1cccc(-c2cn3ccccc3n2)c1	none
Cc1nc2ccccn2c1C(=O)NN=Cc1ccccc1	none (no result: MEKK2wt PB1 HTS, T cell HTS, Rce1 inhib, MEKK3 PB1 HTS, MEKK2mut PB1 HTS)
Cc1ccc(N/C=C/c2onc(C)c2[N+](=O)[O-])cc1	MEKK2wt PB1 HTS 33.0[inhibitor], MEKK3 PB1 HTS 37.0[inhibitor] | MEKK2wt confirm inactive | MEKK2mut-MEK5 inactive | MEKK3 confirm inactive
COc1ccc(C2=NN(C(=O)CSc3nc4ccccc4s3)C(c3ccc(OC)cc3)C2)cc1 (stereo not given)	MEKK3 PB1 HTS 148.0 | MEKK2wt confirm inactive | MEKK2mut-MEK5 inactive | MEKK3 confirm inactive
COC(=O)CCCC1=CC2=C(c3ccccc3)C(=O)C(C)(OC(=O)C3CCCC3)C(=O)C2=CN1C1CC1 (stereo not given)	MEKK2wt PB1 HTS 155 | MEKK2wt confirm inactive | MEKK2mut-MEK5 inactive | MEKK3 confirm inactive
CN1CCc2nc(SCc3ccc(C(C)(C)C)cc3)c(C#N)cc2C1	MEKK2wt PB1 HTS 142 (no result: Rce1 inhib) | MEKK2wt confirm inactive | MEKK2mut-MEK5 inactive | MEKK3 confirm inactive
O=C(Cn1cc(S(=O)(=O)N2CCN(c3ccccc3F)CC2)c2ccccc2c1=O)NCCCN1CCCCCC1	MEKK2wt PB1 HTS 7.0[inhibitor], MEKK3 PB1 HTS 3.0[inhibitor] | MEKK2wt confirm inactive | MEKK2mut-MEK5 inactive | MEKK3 confirm inactive
O=C1CCc2ccc(OCCCCN3CCN(c4cccc(Cl)c4Cl)CC3)cc2N1	MEKK2wt PB1 HTS 177.0! | MEKK2wt confirm 1.0[inhibitor] | MEKK2mut-MEK5 inactive | MEKK3 confirm 1.0
CNCC[C@H](Oc1cccc2ccccc12)c1cccs1	MEKK2wt PB1 HTS 157! | MEKK2wt confirm inactive | MEKK2mut-MEK5 inactive | MEKK3 confirm inactive
O=[N+]([O-])c1cccc(S(=O)(=O)N2CCCC2)c1	MEKK3 PB1 HTS 15.0[inhibitor], MEKK2mut PB1 HTS 90.0 (no result: MEKK2wt PB1 HTS) | MEKK2wt confirm inactive | MEKK2mut-MEK5 inactive | MEKK3 confirm inactive
CC(=NNC(=O)Cc1ccccc1)c1cccnc1	none (no result: MEKK2wt PB1 HTS, T cell HTS, Rce1 inhib, MEKK3 PB1 HTS, MEKK2mut PB1 HTS)
Cc1noc(/C=C/c2ccc(-c3ccccc3Cl)o2)c1[N+](=O)[O-]	MEKK2mut PB1 HTS 92.0 | MEKK2wt confirm inactive | MEKK2mut-MEK5 inactive | MEKK3 confirm 54.0
COc1cc(OC)cc(C(=O)NCc2ccc3c(c2)cc(C)n3C)c1	MEKK3 PB1 HTS 47.0[inhibitor] (no result: MEKK2wt PB1 HTS) | MEKK2wt confirm inactive | MEKK2mut-MEK5 inactive | MEKK3 confirm inactive
CC(CC(=O)Nc1ccccc1Br)=NNC(=O)C(=O)N1CCCC1	none (no result: MEKK2wt PB1 HTS, T cell HTS, Rce1 inhib, MEKK3 PB1 HTS, MEKK2mut PB1 HTS)
CN1CCN(c2nc3cc(C(F)(F)F)ccc3n3cccc23)CC1	MEKK2wt PB1 HTS 140 | MEKK2wt confirm inactive | MEKK2mut-MEK5 inactive | MEKK3 confirm inactive
CC(NC(=O)c1ccc(F)cc1)C(c1cccs1)N1CCN(C)CC1 (stereo not given)	none
COc1ccc(-c2coc3c(CN4CCCCC4)c(O)c(CN4CCCCC4)c(O)c3c2=O)cc1	MEKK2wt PB1 HTS 144 (no result: UCH37 DUB inh) | MEKK2wt confirm inactive | MEKK2mut-MEK5 inactive | MEKK3 confirm inactive

Screening data (PubChem)
